Results as given in ChEMBL document CHEMBL3627671, “Novel derivatives of nitro-substituted salicylic acids: Synthesis, antimicrobial activity and cytotoxicity” (Bioorg Med Chem, 2015).
Values after ≈ are worked out from the molar mass of the structure shown.

Columns and labels:
Escherichia coli [1] = assay: Antibacterial activity against Escherichia coli CCM4517 after 24 hrs by microdilution broth method; type: functional; conditions: CCM4517, 24 h
Outline: (§1)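 Mueller-Hinton broth microdilution (modified M07-A07), pH 7.4 (±0.2). Compounds dissolved in DMSO, tested at final 500 to 0.49 µmol/L. Inoculum in sterile water matched to 0.5 McFarland. Incubated in the dark, humid atmosphere, 35 °C, read at 24 and 48 h visually and at 540 nm. MIC taken as ≥95% growth reduction (IC95) versus control.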

Aspergillus fumigatus [2] = assay: Antifungal activity against Aspergillus fumigatus 231 after 24 hrs by microdilution broth method; type: functional; conditions: Aspergillus fumigatus, 231, 24 h
Outline: (§2)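 CLSI M27-A3 broth microdilution in RPMI 1640 with glutamine, buffered to pH 7.0 with MOPS; DMSO diluent. Yeast inoculum 5 × 10^3 ± 0.2 CFU/mL. Moulds grown on Sabouraud agar 3–10 days before spore harvest, final inoculum 0.5-5 × 10^4 CFU/mL, checked in a Bürker chamber. Incubated dark, humid, 35 °C, read at 24 and 48 h visually and at 540 nm. MIC taken as ≥80% (yeasts) or ≥50% (filamentous) growth reduction versus control.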

Staphylococcus aureus [3] = assay: Antibacterial activity against Staphylococcus aureus CCM 4516/08 after 48 hrs by microdilution broth method; type: functional; conditions: CCM 4516/08, 48 h
Candida tropicalis [4] = assay: Antifungal activity against Candida tropicalis 156 after 24 hrs by microdilution broth method; type: functional; conditions: Candida tropicalis, 156, 24 h; outline: as §2
Mycobacterium kansasii [5] = assay: Antimycobacterial activity against Mycobacterium kansasii 6509/96 after 21 days; type: functional; conditions: 6509/96, 504 h
Outline: (§3)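 Šula's semisynthetic medium micromethod at 37 °C, read after 7, 14 and 21 days. The 1.0 McFarland suspension was diluted 10^-4. MIC determined. 6509/96 is a clinical isolate.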

Enterococcus sp. [6] = assay: Antibacterial activity against Enterococcus sp. J 14365/08 after 24 hrs by microdilution broth method; type: functional; conditions: J 14365/08, 24 h; outline: as §1
Candida albicans [7] = assay: Antifungal activity against Candida albicans ATCC 44859 after 48 hrs by microdilution broth method; type: functional; conditions: ATCC 44859, 48 h; outline: as §2
Mycobacterium avium [8] = assay: Antimycobacterial activity against Mycobacterium avium 330/80 after 14 days; type: functional; conditions: 330/80, 336 h
Staphylococcus aureus [9] = assay: Antibacterial activity against methicillin-resistant Staphylococcus aureus H 5996/08 after 24 hrs by microdilution broth method; type: functional; conditions: H 5996/08, 24 h
Escherichia coli [10] = assay: Antibacterial activity against Escherichia coli CCM4517 after 48 hrs by microdilution broth method; type: functional; conditions: CCM4517, 48 h; outline: as §1
Staphylococcus aureus [11] = assay: Antibacterial activity against Staphylococcus aureus CCM 4516/08 after 24 hrs by microdilution broth method; type: functional; conditions: CCM 4516/08, 24 h
[12] = tested on: Trichophyton mentagrophytes; assay: Antifungal activity against Trichophyton mentagrophytes 445 after 48 hrs by microdilution broth method; type: functional; conditions: Trichophyton mentagrophytes, 445, 48 h
Candida tropicalis [13] = assay: Antifungal activity against Candida tropicalis 156 after 48 hrs by microdilution broth method; type: functional; conditions: Candida tropicalis, 156, 48 h; outline: as §2
[14] = tested on: Staphylococcus epidermidis; assay: Antibacterial activity against Staphylococcus epidermidis H 6966/08 after 48 hrs by microdilution broth method; type: functional; conditions: H 6966/08, 48 h; outline: as §1
Klebsiella pneumoniae [15] = assay: Antibacterial activity against Klebsiella pneumoniae D 11750/08 after 48 hrs by microdilution broth method; type: functional; conditions: D 11750/08, 48 h; outline: as §1
Mycobacterium kansasii [16] = assay: Antimycobacterial activity against Mycobacterium kansasii 235/80 after 21 days; type: functional; conditions: 235/80, 504 h; outline: as §3
Pseudomonas aeruginosa [17] = assay: Antibacterial activity against Pseudomonas aeruginosa CCM 1961 after 48 hrs by microdilution broth method; type: functional; conditions: CCM 1961, 48 h; outline: as §1
Pichia kudriavzevii [18] = assay: Antifungal activity against Candida krusei E28 after 48 hrs by microdilution broth method; type: functional; conditions: E28, 48 h; outline: as §2
Mycobacterium avium [19] = assay: Antimycobacterial activity against Mycobacterium avium 330/80 after 21 days; type: functional; conditions: 330/80, 504 h
Mycobacterium kansasii [20] = assay: Antimycobacterial activity against Mycobacterium kansasii 235/80 after 14 days; type: functional; conditions: 235/80, 336 h; outline: as §3
[21] = tested on: Mycobacterium tuberculosis; assay: Antimycobacterial activity against Mycobacterium tuberculosis H37Rv 331/88 after 14 days; type: functional; conditions: H37Rv 331/88, 336 h
Mycobacterium kansasii [22] = assay: Antimycobacterial activity against Mycobacterium kansasii 235/80 after 7 days; type: functional; conditions: 235/80, 168 h; outline: as §3
Mycobacterium kansasii [23] = assay: Antimycobacterial activity against Mycobacterium kansasii 6509/96 after 14 days; type: functional; conditions: 6509/96, 336 h; outline: as §3
Lichtheimia corymbifera [24] = assay: Antifungal activity against Absidia corymbifera 272 after 48 hrs by microdilution broth method; type: functional; conditions: Lichtheimia corymbifera, 272, 48 h; outline: as §2
[25] = tested on: Staphylococcus epidermidis; assay: Antibacterial activity against Staphylococcus epidermidis H 6966/08 after 24 hrs by microdilution broth method; type: functional; conditions: H 6966/08, 24 h; outline: as §1
HepG2 = assay: Cytotoxicity against human HepG2 cells after 24 hrs […]; type: cell-based; conditions: HepG2, 24 h
Klebsiella pneumoniae [26] = assay: Antibacterial activity against ESBL-positive Klebsiella pneumoniae J 14368/08 after 24 hrs by microdilution broth method; type: functional; conditions: J 14368/08, 24 h; outline: as §1
Mycobacterium kansasii [27] = assay: Antimycobacterial activity against Mycobacterium kansasii 6509/96 after 7 days; type: functional; conditions: 6509/96, 168 h; outline: as §3
Nakaseomyces glabratus [28] = assay: Antifungal activity against Candida glabrata 20/I after 24 hrs by microdilution broth method; type: functional; outline: as §2
Candida albicans [29] = assay: Antifungal activity against Candida albicans ATCC 44859 after 24 hrs by microdilution broth method; type: functional; conditions: ATCC 44859, 24 h; outline: as §2
Klebsiella pneumoniae [30] = assay: Antibacterial activity against ESBL-positive Klebsiella pneumoniae J 14368/08 after 48 hrs by microdilution broth method; type: functional; conditions: J 14368/08, 48 h; outline: as §1
Lichtheimia corymbifera [31] = assay: Antifungal activity against Absidia corymbifera 272 after 24 hrs by microdilution broth method; type: functional; conditions: Lichtheimia corymbifera, 272, 24 h; outline: as §2
[32] = tested on: Trichophyton mentagrophytes; assay: Antifungal activity against Trichophyton mentagrophytes 445 after 24 hrs by microdilution broth method; type: functional; conditions: Trichophyton mentagrophytes, 445, 24 h
Staphylococcus aureus [33] = assay: Antibacterial activity against methicillin-resistant Staphylococcus aureus H 5996/08 after 48 hrs by microdilution broth method; type: functional; conditions: H 5996/08, 48 h
[34] = tested on: Mycobacterium tuberculosis; assay: Antimycobacterial activity against Mycobacterium tuberculosis H37Rv 331/88 after 21 days; type: functional; conditions: H37Rv 331/88, 504 h
[35] = Selectivity index, ratio of CI50 for human HepG2 cells to MIC100 for Mycobacterium tuberculosis H37Rv 331/88
Aspergillus fumigatus [36] = assay: Antifungal activity against Aspergillus fumigatus 231 after 48 hrs by microdilution broth method; type: functional; conditions: Aspergillus fumigatus, 231, 48 h; outline: as §2
Nakaseomyces glabratus [37] = assay: Antifungal activity against Candida glabrata 20/I after 48 hrs by microdilution broth method; type: functional; outline: as §2
Trichosporon asahii [38] = assay: Antifungal activity against Trichosporon asahii 1188 after 24 hrs by microdilution broth method; type: functional; conditions: Trichosporon asahii, 1188, 24 h; outline: as §2
Trichosporon asahii [39] = assay: Antifungal activity against Trichosporon asahii 1188 after 48 hrs by microdilution broth method; type: functional; conditions: Trichosporon asahii, 1188, 48 h; outline: as §2
Pichia kudriavzevii [40] = assay: Antifungal activity against Candida krusei E28 after 24 hrs by microdilution broth method; type: functional; conditions: E28, 24 h; outline: as §2
Klebsiella pneumoniae [41] = assay: Antibacterial activity against Klebsiella pneumoniae D 11750/08 after 24 hrs by microdilution broth method; type: functional; conditions: D 11750/08, 24 h; outline: as §1
Enterococcus sp. [42] = assay: Antibacterial activity against Enterococcus sp. J 14365/08 after 48 hrs by microdilution broth method; type: functional; conditions: J 14365/08, 48 h; outline: as §1
Pseudomonas aeruginosa [43] = assay: Antibacterial activity against Pseudomonas aeruginosa CCM 1961 after 24 hrs by microdilution broth method; type: functional; conditions: CCM 1961, 24 h; outline: as §1

O=C(Nc1ccc(C(F)(F)F)cc1)c1cc([N+](=O)[O-])ccc1O
MIC (Escherichia coli [1]): > 500 µM | MIC (Aspergillus fumigatus [2]): 500 µM (≈ 163 µg/mL) | MIC (Staphylococcus aureus [3]): 31.2 µM (≈ 10.2 µg/mL) | MIC (Candida tropicalis [4]): > 500 µM | MIC (Mycobacterium kansasii [5]): 32 µM (≈ 10.4 µg/mL) | MIC (Enterococcus sp. [6]): > 500 µM | MIC (Candida albicans [7]): > 500 µM | MIC (Mycobacterium avium [8]): 62.5 µM (≈ 20.4 µg/mL) | MIC (Staphylococcus aureus [9]): 31.2 µM (≈ 10.2 µg/mL) | MIC (Escherichia coli [10]): > 500 µM | MIC (Staphylococcus aureus [11]): 31.2 µM (≈ 10.2 µg/mL) | MIC [12]: 500 µM (≈ 163 µg/mL) | MIC (Candida tropicalis [13]): > 500 µM | MIC [14]: 15.6 µM (≈ 5.1 µg/mL) | MIC (Klebsiella pneumoniae [15]): > 500 µM | MIC (Mycobacterium kansasii [16]): 32 µM (≈ 10.4 µg/mL) | MIC (Pseudomonas aeruginosa [17]): > 500 µM | MIC (Pichia kudriavzevii [18]): > 500 µM | MIC (Mycobacterium avium [19]): 62.5 µM (≈ 20.4 µg/mL) | MIC (Mycobacterium kansasii [20]): 16 µM (≈ 5.22 µg/mL) | MIC [21]: 8 µM (≈ 2.61 µg/mL) | MIC (Mycobacterium kansasii [22]): 8 µM (≈ 2.61 µg/mL) | MIC (Mycobacterium kansasii [23]): 32 µM (≈ 10.4 µg/mL) | MIC (Lichtheimia corymbifera [24]): 500 µM (≈ 163 µg/mL) | MIC [25]: 15.6 µM (≈ 5.1 µg/mL) | IC50 (HepG2): 3.5 µM | MIC (Klebsiella pneumoniae [26]): > 500 µM | MIC (Mycobacterium kansasii [27]): 16 µM (≈ 5.22 µg/mL) | MIC (Nakaseomyces glabratus [28]): > 500 µM | MIC (Candida albicans [29]): > 500 µM | MIC (Klebsiella pneumoniae [30]): > 500 µM | MIC (Lichtheimia corymbifera [31]): 500 µM (≈ 163 µg/mL) | MIC [32]: 500 µM (≈ 163 µg/mL) | MIC (Staphylococcus aureus [33]): 31.2 µM (≈ 10.2 µg/mL) | MIC [34]: 8 µM (≈ 2.61 µg/mL) | Selectivity Index [35]: 0.438 | MIC (Aspergillus fumigatus [36]): 500 µM (≈ 163 µg/mL) | MIC (Nakaseomyces glabratus [37]): > 500 µM | MIC (Trichosporon asahii [38]): 500 µM (≈ 163 µg/mL) | MIC (Trichosporon asahii [39]): 500 µM (≈ 163 µg/mL) | MIC (Pichia kudriavzevii [40]): > 500 µM | MIC (Klebsiella pneumoniae [41]): > 500 µM | MIC (Enterococcus sp. [42]): > 500 µM | MIC (Pseudomonas aeruginosa [43]): > 500 µM

O=C(Nc1ccc(Cl)c(Cl)c1)c1cccc([N+](=O)[O-])c1O
MIC (Mycobacterium kansasii [5]): 62.5 µM (≈ 20.4 µg/mL) | MIC (Mycobacterium avium [8]): 250 µM (≈ 81.8 µg/mL) | MIC (Mycobacterium kansasii [16]): 62.5 µM (≈ 20.4 µg/mL) | MIC (Mycobacterium avium [19]): 250 µM (≈ 81.8 µg/mL) | MIC (Mycobacterium kansasii [20]): 62.5 µM (≈ 20.4 µg/mL) | MIC [21]: 16 µM (≈ 5.23 µg/mL) | MIC (Mycobacterium kansasii [22]): 32 µM (≈ 10.5 µg/mL) | MIC (Mycobacterium kansasii [23]): 62.5 µM (≈ 20.4 µg/mL) | IC50 (HepG2): 5.9 µM | MIC (Mycobacterium kansasii [27]): 62.5 µM (≈ 20.4 µg/mL) | MIC [34]: 32 µM (≈ 10.5 µg/mL) | Selectivity Index [35]: 0.184
